Measurements of several laboratories.
Target: Serine/threonine-protein kinase Nek4 (NEK4, Homo sapiens, UniProt P51957)

Compound	observed	action	technique	concentration	quantity	value
Cn1cc(-c2cc(F)cc(N3CCn4c(cc5c4CCCC5)C3=O)c2CO)cc(Nc2ccc(N3CCN(C4COC4)CC3)cn2)c1=O	enzyme activity	inhibitor	–	0.1 µM	inhibition	9%
N#CC1(c2ccccn2)CCN(Cc2cc(C(=O)O)c(=O)n3ccccc23)CC1	cell-free assay	–	competition with immobilised ligand	1 µM	remaining binding	100%
Cn1cc(-c2cccc(N3CCc4c(sc5c4CC(C)(C)C5)C3=O)c2CO)cc(Nc2ccncn2)c1=O	enzyme activity	inhibitor	–	1 µM	inhibition	2%
Cc1nn(C)cc1-c1nc2c(N3CCN(Cc4ccc(Cl)cc4)CC3)c(Cl)cnc2[nH]1	binding	–	competition with immobilised ligand	1 µM	remaining binding	82%
O=c1[nH]c2ccccc2n1C1CCN(Cc2ccc(-c3[nH]c4cc5ncnc5cc4nc3-c3ccccc3)cc2)CC1	cell-free assay	–	–	0.5 µM	remaining signal	106%
Nc1ncc(-c2nc(N3CCOCC3)nc(N3CCOCC3)n2)c(C(F)F)n1	binding	–	competition with immobilised ligand	10 µM	remaining binding	75%
Cn1cncc1[C@@](O)(COc1ccc(C#N)cc1-c1ccc(OC(F)(F)F)cc1)c1ccc(C#N)cc1	cell-free assay	–	competition with immobilised ligand	1 µM	remaining binding	90%
CC(C)(C)c1cc(C=C(C#N)C#N)cc(Br)c1O	enzyme activity	inhibitor	–	0.5 µM	remaining activity	93.7%
COc1cc(Nc2ncc(F)c(Nc3ccc4c(n3)NC(=O)C(C)(C)O4)n2)cc(OC)c1OC	binding	–	competition with immobilised ligand	10 µM	inhibition	91%
COc1ncccc1-c1cnn2ccc(N3CCN(C(=O)OC(C)C)CC3)nc12	binding	–	competition with immobilised ligand	1 µM	remaining binding	87%
